Results: ChEMBL document CHEMBL4325827, “Bifidenone: Structure-Activity Relationship and Advanced Preclinical Candidate” (J Med Chem, 2018)

Columns and labels:
[1] = test system: NCI-H460; test: Antiproliferative activity against human NCI-H460 cells after 72 hrs by CellTiter 96 aqueous nonradioactive cell proliferation assay; assay type: functional, cell-based; conditions: NCI-H460, 72 h
In short: (§1)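 Antiproliferation in cultured tumour cells, at least 3 replicate wells per concentration per experiment. NCI-H460 came from ATCC. M14, NCI/ADR-RES, OVCAR-4, HCT-15, ACHN and SF-295 came from the National Cancer Institute. IC50 reported from single experiments where no SD is given.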

[2] = test system: M14; test: Antiproliferative activity against human M14 cells after 72 hrs by CellTiter 96 aqueous nonradioactive cell proliferation assay; assay type: functional, cell-based; conditions: M14, 72 h; in short: as §1
[3] = Plasma concentration in Crl:NU(NCr)-Foxn1 nu mouse at 40 mg/kg, ip injected via vehicle consisting 45% propylene glycol, <3 % tween-20, 20% PEG400, 20% ethanol by LC-MS analysis; assay type: ADME, organism-based; conditions: in vivo
In short: (§2)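 Male Nu/Nu mice, some bearing NCI-H460 or LOX-IMVI xenografts, given a single ip dose at 3 mL/kg. Organic vehicle components were dissolved first, with the aqueous part added gradually. Mice were euthanized at 1 h or 3 h. Cardiac blood was taken into NaEDTA/NaF plasma separator tubes. Quantification used loratadine internal standard against a spiked blank-plasma curve. Tumours were run as duplicate ~200 mg samples homogenized in 3% SDS and extracted twice with ethyl acetate, assuming 1 g tissue = 1 mL.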

[4] = Plasma concentration in Crl:NU(NCr)-Foxn1 nu mouse at 40 mg/kg, ip injected via vehicle consisting 40% propylene glycol, 20% tween-20, 20% PEG400, 20% ethanol […] by LC-MS analysis; assay type: ADME, organism-based; conditions: in vivo; in short: as §2
[5] = Plasma concentration in Crl:NU(NCr)-Foxn1 nu mouse at 40 mg/kg, ip injected via vehicle consisting 25% propylene glycol, 20% tween-20, 20% PEG400, 20% ethanol by LC-MS analysis; assay type: ADME, organism-based; conditions: in vivo; in short: as §2
[6] = Time at which plasma concentration stays above NCI-H460 IC50 in Crl:NU(NCr)-Foxn1 nu mouse xenografted with human NCI-H460 cells at 40 mg/kg, ip injected via vehicle consisting 40.5% propylene glycol, 2.7% tween-20, 31.5% PEG400, 15.3% ethanol and 10% water by LC-MS analysis; assay type: ADME, organism-based; conditions: in vivo
[7] = Ratio of plasma concentration in Crl:NU(NCr)-Foxn1 nu mouse at 40 mg/kg, ip injected via vehicle consisting 40.5% propylene glycol, 2.7% tween-20, 31.5% PEG400, 15.3% ethanol and 10% water measured at 1 hr post injection to IC50 for human NCI-H460 cells; assay type: ADME, organism-based; conditions: in vivo
[8] = Ratio of plasma concentration in Crl:NU(NCr)-Foxn1 nu mouse at 40 mg/kg, ip injected via vehicle consisting 40.5% propylene glycol, 2.7% tween-20, 31.5% PEG400, 15.3% ethanol and 10% water measured at 30 mins post injection to IC50 for human NCI-H460 cells; assay type: ADME, organism-based; conditions: in vivo, 0.5 h
[9] = Ratio of plasma concentration in Crl:NU(NCr)-Foxn1 nu mouse at 75 to 100 mg/kg, ip injected via vehicle consisting 40.5% propylene glycol, 2.7% tween-20, 31.5% PEG400, 15.3% ethanol and 10% water measured at 6 hrs post injection to IC50 for human NCI-H460 cells; assay type: ADME, organism-based; conditions: in vivo
[10] = Time at which plasma concentration stays above NCI-H460 IC50 in Crl:NU(NCr)-Foxn1 nu mouse xenografted with human NCI-H460 cells at 40 mg/kg, ip injected via vehicle consisting 40% propylene glycol, 20% tween-20, 20% PEG400, and 20% ethanol by LC-MS analysis; assay type: ADME, organism-based; conditions: in vivo
[11] = Drug uptake in tumor of human LOXIMVI cells xenografted in Crl:NU(NCr)-Foxn1 nu mouse at 40 mg/kg, ip measured at 3 hrs post injection by LC-MS analysis; assay type: ADME, organism-based, Neoplasm; conditions: in vivo; in short: as §2
[12] = Drug uptake in tumor of human NCI-H460 cells xenografted in Crl:NU(NCr)-Foxn1 nu mouse at 40 mg/kg, ip measured at 3 hrs post injection by LC-MS analysis; assay type: ADME, organism-based, Neoplasm; conditions: in vivo; in short: as §2
[13] = test system: SF-295; test: Antiproliferative activity against taxane-resistant human SF295 cells after 72 hrs by CellTiter 96 aqueous nonradioactive cell proliferation assay; assay type: functional, cell-based; conditions: SF-295, 72 h; in short: as §1
[14] = test system: HCT-15; test: Antiproliferative activity against taxane-resistant human HCT15 cells after 72 hrs by CellTiter 96 aqueous nonradioactive cell proliferation assay; assay type: functional, cell-based; conditions: HCT-15, 72 h; in short: as §1
[15] = test system: UO-31; test: Antiproliferative activity against taxane-resistant human UO31 cells after 72 hrs by CellTiter 96 aqueous nonradioactive cell proliferation assay; assay type: functional, cell-based; conditions: UO-31, 72 h
[16] = test system: OVCAR-4; test: Antiproliferative activity against taxane-resistant human OVCAR4 cells after 72 hrs by CellTiter 96 aqueous nonradioactive cell proliferation assay; assay type: functional, cell-based; conditions: OVCAR-4, 72 h; in short: as §1
[17] = test system: EKVX; test: Antiproliferative activity against taxane-resistant human EKVX cells after 72 hrs by CellTiter 96 aqueous nonradioactive cell proliferation assay; assay type: functional, cell-based
[18] = test system: ACHN; test: Antiproliferative activity against taxane-resistant human ACHN cells after 72 hrs by CellTiter 96 aqueous nonradioactive cell proliferation assay; assay type: functional, cell-based; in short: as §1
[19] = test system: NCI/ADR-RES; test: Antiproliferative activity against taxane-resistant human NCI/ADR-RES cells after 72 hrs by CellTiter 96 aqueous nonradioactive cell proliferation assay; assay type: functional, cell-based; in short: as §1

Row | Structure (SMILES) | IC50 [1] [nM] | IC50 [2] [nM] | other results
1 | C=CC[C@H]1C[C@]2([C@@H](C)Cc3cnc(OC)c(OC)c3)OCOC2=CC1=O | > 20000 | > 20000 | 
2 | C=CC[C@H]1C[C@]2([C@@H](C)Cc3ccc(OC(F)(F)F)cc3)OCOC2=CC1=O | 3800 | > 20000 | 
3 | C=CC[C@H]1C[C@]2(C(CC)Cc3ccc(OC)c(OC)c3)OCOC2=CC1=O (mixture of isomers) | 11000 | 2600 | 
4 | C=CC[C@H]1C[C@]2([C@@H](C)Cc3cnc(OC)cc3F)OCOC2=CC1=O | > 20000 | 8000 | 
5 | C=CC[C@H]1C[C@]2([C@@H](C)Cc3ccc(OC)c(Cl)c3)OCOC2=CC1=O | 640 | 240 | 
6 | C=CC[C@H]1C[C@]2(C(C)Cc3ccc(F)cc3)OCOC2=CC1=O (stereo partly drawn) | > 20000 | > 20000 | 
7 | C=CC[C@H]1C[C@]2([C@H](C)Cc3c(F)cc(OC)cc3F)OCOC2=CC1=O | 2500 | 320 | 
8 | C=CC[C@H]1C[C@]2([C@H](C)Cc3ccc(OC)c(F)c3F)OCOC2=CC1=O | 3300 | 3800 | 
9 | C=CC[C@H]1C[C@]2([C@@H](C)Cc3ccc(OC)nc3)OCOC2=CC1=O | 330 | 180 | 
10 | C=CC[C@@H]1C[C@]2([C@H](C)Cc3ccc(OC)c(OC)c3)OCOC2=CC1=O | > 4000 | > 4000 | 
11 | C=CC[C@H]1C[C@]2([C@@H](C)Cc3ccc(OC(C)=O)cc3)OCOC2=CC1=O | > 20000 | > 20000 | 
12 | C=CC[C@H]1C[C@]2([C@@H](C)Cc3ccc(O)cc3)OCOC2=CC1=O | > 20000 | > 20000 | 
13 | C=CC[C@H]1C[C@]2([C@@H](C)Cc3cccc(OC)c3)OCOC2=CC1=O | 10600 | 8800 | 
14 | C=CC[C@@H]1C[C@]2([C@@H](C)Cc3ccc(OC)c(OC)c3)OCOC2=CC1=O | > 4000 | > 4000 | 
15 | C=CC[C@H]1C[C@]2([C@@H](C)Cc3ccc(OC)c(C#N)c3)OCOC2=CC1=O | 340 | 180 | 
16 | C=CC[C@H]1C[C@]2([C@@H](C)Cc3ccccc3)OCOC2=CC1=O | 9700 | 5100 | 
17 | C=CC[C@H]1C[C@]2(C(C)Cc3cc(C(N)=O)c(OC)cc3F)OCOC2=CC1=O (stereo partly drawn) | 330 | 4 | 
18 | C=CC[C@H]1C[C@]2([C@@H](C)Cc3cc(C)c(OC)cc3F)OCOC2=CC1=O | 650 | 230 | 
19 | C=CC[C@H]1C[C@]2([C@@H](C)Cc3ccc(OC)c(OC)c3)OCOC2=CC1=O |  | 110 | Drug uptake [3]: Active; Drug uptake [4]: Active; Drug uptake [5]: Not Active; Time [6]: 3 h; Ratio [7]: > 3; Ratio [8]: > 6; Ratio [9]: > 4; Time [10]: 1 h
20 | C=CC[C@H]1C[C@]2([C@@H](C)Cc3ccc(OC)c(C)c3)OCOC2=CC1=O | 630 | 410 | 
21 | C=CC[C@H]1C[C@]2([C@@H](C)Cc3ccc(OC)c(N4CCOCC4)c3)OCOC2=CC1=O | > 20000 | > 20000 | 
22 | C=CC[C@H]1C[C@]2(CCc3ccc(OC)c(OC)c3)OCOC2=CC1=O | 3200 | 2000 | 
23 | CC(=O)O[C@H]1C(=O)[C@@]2(C)[C@H]([C@H](OC(=O)c3ccccc3)[C@]3(O)C[C@H](OC(=O)[C@H](O)[C@@H](NC(=O)c4ccccc4)c4ccccc4)C(C)=C1C3(C)C)[C@]1(OC(C)=O)CO[C@@H]1C[C@@H]2O [PACLITAXEL] |  |  | IC50 [13]: 56 nM; IC50 [14]: 190 nM; IC50 [15]: 240 nM; IC50 [16]: > 600 nM; IC50 [17]: 150 nM; IC50 [18]: 80 nM; IC50 [19]: > 9000 nM
24 | C=CC[C@H]1C[C@]2([C@@H](C)Cc3ccc(OC)c(C(=O)NC)c3)OCOC2=CC1=O | 1100 | 1400 | 

Continued by falling IC50 [1], values first:

Row | IC50 [1] [nM] | Structure (SMILES) | IC50 [2] [nM] | other results
25 | 320 | C=CC[C@H]1C[C@]2([C@H](C)Cc3ccc(OC)c(OC)c3)OCOC2=CC1=O | 300 | 
26 | 310 | C=CC[C@H]1C[C@]2([C@@H](C)Cc3ccc(OC)c(NC(C)=O)c3)OCOC2=CC1=O | 85 | 
27 | 280 | C=CC[C@H]1C[C@]2(C(C)Cc3ccc(OCC)cc3)OCOC2=CC1=O (stereo partly drawn) | 650 | 
28 | 180 | C=CC[C@H]1C[C@]2(C(C)Cc3ccc(OC)c(N)c3)OCOC2=CC1=O (stereo partly drawn) | 49 | 
29 | 160 | C=CC[C@H]1C[C@]2([C@@H](C)Cc3cc(N)c(OC)cc3F)OCOC2=CC1=O | 29 | 
30 | 150 | C=CC[C@H]1C[C@]2([C@@H](C)Cc3cc(C#N)c(OC)cc3F)OCOC2=CC1=O | 37 | 
31 | 120 | C=CC[C@H]1C[C@]2([C@H](C)Cc3ccc(OC)cc3)OCOC2=CC1=O | 81 | 
32 | 120 | C=CC[C@H]1C[C@]2([C@@H](C)Cc3cc(OC)c(OC)cc3F)OCOC2=CC1=O | 14 | 
33 | 110 | C=CC[C@H]1C[C@]2(C(C)Cc3ccc(OC)c(OC(C)=O)c3)OCOC2=CC1=O (stereo partly drawn) | 16 | 
34 | 94 | C=CC[C@H]1C[C@]2([C@@H](C)Cc3ccc(OC)cc3F)OCOC2=CC1=O | 14 | Drug uptake [11]: Active
35 | 90 | C=CC[C@H]1C[C@]2([C@@H](C)Cc3ccc(OC)c(F)c3)OCOC2=CC1=O | 8 | 
36 | 90 | C=CC[C@H]1C[C@]2([C@@H](C)Cc3ccc(OC)cc3)OCOC2=CC1=O | 20 | 
37 | 80 | C=CC[C@H]1C[C@]2([C@@H](C)Cc3ccc(OC)c(O)c3)OCOC2=CC1=O | 8 | 
38 | 71 | C=CC[C@H]1C[C@]2([C@@H](C)Cc3cc(NC(C)=O)c(OC)cc3F)OCOC2=CC1=O | 52 | 
39 | 66 | C=CC[C@H]1C[C@]2([C@@H](C)Cc3ccc(OC)c(C(N)=O)c3)OCOC2=CC1=O | 12 | 
40 | 59 | C=CC[C@H]1C[C@]2([C@@H](C)Cc3cc(F)c(OC)cc3F)OCOC2=CC1=O | 30 | Drug uptake [12]: Active
41 | 35 | C=CC[C@H]1C[C@]2([C@H](C)Cc3cc(F)c(OC)cc3F)OCOC2=CC1=O | 10 | 
42 | 33 | C=CC[C@H]1C[C@]2([C@@H](C)Cc3cc(O)c(OC)cc3F)OCOC2=CC1=O | 9 | 
